# Laboratory results from ChEMBL document CHEMBL1125553, “Bioisosteric replacement of the alpha-amino carboxylic acid functionality in 2-amino-5-phosphonopentanoic acid yields unique 3,4-diamino-3-cyclobutene-1,2-dione containing NMDA antagonists” (J Med Chem, 1992).
# Columns and labels:
# [1] = target: T1, Glutamate receptor ionotropic, AMPA (Rattus norvegicus, UniProt P19490+P19491+P19492+P19493); experiment: Compound was tested or its affinity against AMPA receptor in rats
# [2] = target: Glutamate receptor ionotropic, kainate; experiment: Compound was tested or its affinity against ionotropic glutamate receptor ionotropic kainate in rats
# Glutamate NMDA receptor [3] = experiment: Inhibition of [3H]CPP binding to rat N-methyl-D-aspartate glutamate receptor; format: protein-complex assay
# How it was run: (§1)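 Rat brain crude synaptic membranes treated with 0.04% Triton X-100 and stored frozen at -70 °C. Before use they were thawed, washed once in Tris HCl buffer and resuspended at 0.3–0.5 mg protein/mL (Lowry). NMDA receptor affinity was measured as displacement of [3H]CPP binding to these membranes.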
# Mus musculus [4] = species on record: Mus musculus; experiment: (§2) Effective dose against NMDA-induced lethality in male Swiss-albino mice; format: ADME, organism-based; conditions: in vivo
# Glutamate NMDA receptor [5] = experiment: The compound was tested for its affinity against N-methyl-D-aspartate glutamate receptor in rats using [3H]CPP as radioligand; how it was run: as §1
# Mus musculus [6] = species on record: Mus musculus; experiment: Effective dose against NMDA-induced lethality in male Swiss-albino mice was determined at a concentration of 50 uM; format: organism-based; conditions: in vivo
# [7] = target: T1, Glutamate receptor ionotropic, AMPA; experiment: The compound was tested for its affinity against AMPA receptor in rats
# [8] = target: T2, Glutamate NMDA receptor (Rattus norvegicus) (UniProt P35439+Q00959+Q00960+Q00961+Q62645+Q8VHN2+Q9R1M7); experiment: The compound was tested for the inhibition of N-methyl-D-aspartate glutamate receptor in rats using [3H]-CPP as uM; conditions: concentration not given here
# How it was run: (§3)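 Rat brain crude synaptic membranes, Triton X-100 treated, frozen at -70 °C, thawed, washed once, resuspended in Tris HCl buffer at 0.3–0.5 mg protein/mL (Lowry). NMDA receptor affinity measured by displacement of [3H]CPP binding.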
# [9] = target: T2, Glutamate NMDA receptor (Rattus norvegicus); experiment: The compound was tested for the inhibition of N-methyl-D-aspartate glutamate receptor in rats using [3H]CPP as uM; conditions: concentration not given here; how it was run: as §3
# Rattus norvegicus = species on record: Rattus norvegicus; experiment: Ability to displace [3H]TCP from rat brain; format: functional
# Glutamate NMDA receptor [10] = experiment: Compound tested for affinity towards N-methyl-D-aspartate glutamate receptor by measuring their ability to displace [3H]TCP from rat brain
# [11] = target: T2, Glutamate NMDA receptor (Rattus norvegicus); experiment: The compound was tested for its affinity against N-methyl-D-aspartate glutamate receptor in rats using [3H]CPP as uM; conditions: concentration not given here; how it was run: as §3
# Mus musculus [12] = species on record: Mus musculus; experiment: as §2; format: functional
structure (smiles),measurement,setting,value
C=CCN(CC(=O)O)c1c(N)c(=O)c1=O,IC50,[1],> 100 µM
same,IC50,[2],> 100 µM
same,IC50,Glutamate NMDA receptor [3],10 µM
Nc1c(NCP(=O)(O)O)c(=O)c1=O,ED50,Mus musculus [4],> 100 mg/kg
same,IC50,Glutamate NMDA receptor [5],> 10 µM
C/N=c1\c(O)c(O)\c1=N/CCC(=O)O,IC50,Glutamate NMDA receptor [3],20 µM
CN(CCP(=O)(O)O)c1c(N)c(=O)c1=O,Inhibition,Mus musculus [6],50%
same,IC50,Glutamate NMDA receptor [5],1 µM
Nc1c(N(CC(=O)O)Cc2ccccc2)c(=O)c1=O,IC50,[7],> 100 µM
same,IC50,[2],> 100 µM
same,inhibition,[8],50%
Nc1c(NCCn2oc(=O)[nH]c2=O)c(=O)c1=O,IC50,[7],> 100 µM
same,IC50,[2],> 100 µM
same,IC50,Glutamate NMDA receptor [3],5.2 µM
NS(=O)(=O)c1cccc2c1c([N+](=O)[O-])cc1nc(O)c(O)nc12 [NBQX],IC50,Glutamate NMDA receptor [3],> 10 µM
N[C@@H](Cn1oc(=O)[nH]c1=O)C(=O)O [QUISQUALATE],IC50,Glutamate NMDA receptor [3],> 100 µM
C=C(C)CN(CC(=O)O)c1c(N)c(=O)c1=O,IC50,[7],> 100 µM
same,IC50,[2],> 100 µM
same,inhibition,[9],46%
Nc1c(NCCC(=O)O)c(=O)c1=O,IC50,Rattus norvegicus,941 µM
Nc1c(NCCCP(=O)(O)O)c(=O)c1=O,ED50,Mus musculus [4],> 100 mg/kg
same,IC50,Glutamate NMDA receptor [5],2.6 µM
Nc1c(NCC(=O)O)c(=O)c1=O,IC50,[7],> 100 µM
same,IC50,[2],> 100 µM
CCOC(=O)C/N=c1\c(O)c(O)c1=N,IC50,Glutamate NMDA receptor [3],190 µM
O=C(O)C1CN(CCCP(=O)(O)O)CCN1 (stereo not drawn),IC50,Glutamate NMDA receptor [10],45 µM
Nc1c(NCCCCP(=O)(O)O)c(=O)c1=O,ED50,Mus musculus [4],> 30 mg/kg
same,inhibition,[11],68%
O=C(O)CCNc1c(O)c(=O)/c1=N\Cc1ccccc1,IC50,Glutamate NMDA receptor [3],> 100 µM
NC(CCCCCP(=O)(O)O)C(=O)O (stereo not drawn) [AP-7],ED50,Mus musculus [12],38 mg/kg
same,IC50,Glutamate NMDA receptor [3],0.39 µM
Nc1c(NCCP(=O)(O)O)c(=O)c1=O,ED50,Mus musculus [4],29 mg/kg
same,IC50,Glutamate NMDA receptor [5],0.47 µM
